Measurements from ChEMBL document CHEMBL1139517, “Mono- and bis-thiazolium salts have potent antimalarial activity” (J Med Chem, 2005).

How the values were obtained:
[1] = Ratio of LD50 to ED50 expressed as TI; assay type: ADME; conditions: mouse
In short: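 Therapeutic index calculated as LD50/ED50. ED50 came from a modified 4-day suppressive test against P. vinckei petteri (279BY) in female Swiss mice, dosed ip once daily for 4 days. It is the dose giving 50% inhibition of parasite growth versus vehicle-treated controls, read the day after the last dose. LD50 came from tolerance after ip administration in mice.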

Mus musculus = assay: In vivo effective dose against Plasmodium vinckei in mice (Mus musculus) after intraperitoneal administration of the compound; assay type: functional; conditions: ip
In short: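 Modified Peters 4-day suppressive test in female Swiss mice infected with P. vinckei petteri (279BY). Dosing was ip, once daily for 4 days. Controls received an equal volume of vehicle. Parasite growth was assessed on the day after the last treatment. ED₅₀ is the dose giving 50% growth inhibition relative to control.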

Plasmodium falciparum = assay: In vitro inhibition of Plasmodium falciparum; assay type: functional, organism-based
In short: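 [³H]-hypoxanthine incorporation assay on the Nigerian strain of P. falciparum, run as described in earlier work. IC₅₀ is the concentration giving 50% inhibition of incorporation.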

[2] = Lethal dose against Plasmodium vinckei in mice (Mus musculus) after intraperitoneal administration; assay type: toxicity; conditions: in vivo, ip

SMILES: COCCc1sc[n+](CCCCCCCCCCCC[n+]2csc(CCOC)c2C)c1C.[I-].[I-]
- TI [1]: 5%
- ED50 (Mus musculus): 0.14 mg/kg
- IC50 (Plasmodium falciparum): 0.65 nM
- LD50 [2]: 1.2 mg/kg

SMILES: Cc1c(CCOC(C)C)sc[n+]1CCCCCCCCCCCC[n+]1csc(CCOC(C)C)c1C
- IC50 (Plasmodium falciparum): 4.8 nM

SMILES: COCCc1sc[n+](CCCCc2ccc(CCCC[n+]3csc(CCOC)c3C)cc2)c1C
- IC50 (Plasmodium falciparum): 5 nM

SMILES: Cc1c(CCO)sc[n+]1CCCCCCCC[n+]1csc(CCO)c1C
- IC50 (Plasmodium falciparum): 362 nM

SMILES: CCOC(=O)Cc1c(CCCCCCCCCCCCc2sc[n+](Cc3ccccc3)c2CC(=O)OCC)sc[n+]1Cc1ccccc1
- IC50 (Plasmodium falciparum): 250 nM

SMILES: COC(=O)CCC(=O)OCCc1sc[n+](CCCCCCCCCCCC[n+]2csc(CCOC(=O)CCC(=O)OC)c2C)c1C.[I-].[I-]
- ED50 (Mus musculus): 3.1 mg/kg
- IC50 (Plasmodium falciparum): 5 nM

SMILES: c1ccc2c(c1)sc[n+]2CCCCCCCCCCCC[n+]1csc2ccccc21
- IC50 (Plasmodium falciparum): 2300 nM

SMILES: COCCc1sc[n+](CCCCCCCC[n+]2csc(CCOC)c2C)c1C
- IC50 (Plasmodium falciparum): 87.5 nM

SMILES: CCc1sc[n+](CCCCCCCCCCCC[n+]2csc(CC)c2C)c1C.[I-].[I-]
- ED50 (Mus musculus): 0.4 mg/kg
- IC50 (Plasmodium falciparum): 1.6 nM

SMILES: COCCc1sc[n+](CCCCCCCCCC[n+]2csc(CCOC)c2C)c1C
- IC50 (Plasmodium falciparum): 8.9 nM

SMILES: Cc1csc[n+]1CCCCCCCCCCCC[n+]1cscc1C.[I-].[I-]
- ED50 (Mus musculus): 2.6 mg/kg
- IC50 (Plasmodium falciparum): 3 nM

SMILES: Cc1sc[n+](CCCCCCCCCCCC[n+]2csc(C)c2C)c1C.[I-].[I-]
- ED50 (Mus musculus): 1 mg/kg
- IC50 (Plasmodium falciparum): 1.5 nM

SMILES: Cc1c(CCOCCCCCCOCCc2sc[n+](C)c2C)sc[n+]1C
- IC50 (Plasmodium falciparum): 275 nM

SMILES: CC(=O)OCCc1sc[n+](CCCCCCCCCCCC[n+]2csc(CCOC(C)=O)c2C)c1C.[I-].[I-]
- ED50 (Mus musculus): 0.7 mg/kg
- IC50 (Plasmodium falciparum): 3.1 nM

SMILES: CCCCCCCCCCCC[n+]1csc(CCOC)c1C
- IC50 (Plasmodium falciparum): 75 nM

SMILES: COCCc1sc[n+](CCCCCCCCCCCCCCCC[n+]2csc(CCOC)c2C)c1C
- IC50 (Plasmodium falciparum): 1.1 nM

SMILES: CCOC(=O)Cc1c(CCCCCCCCCCCCc2sc[n+](C)c2CC(=O)OCC)sc[n+]1C
- IC50 (Plasmodium falciparum): 22 nM

SMILES: Cc1c(CCO)sc[n+]1CCCCCCCCCC[n+]1csc(CCO)c1C
- IC50 (Plasmodium falciparum): 34 nM

SMILES: Cc1c(CCO)sc[n+]1CCCCCCCCCCCC[n+]1csc(CCO)c1C.[I-].[I-]
- TI [1]: 5%
- ED50 (Mus musculus): 0.2 mg/kg
- IC50 (Plasmodium falciparum): 2.25 nM
- LD50 [2]: 1.2 mg/kg

SMILES: C[N+]1(CCCCCCCCCCCCCCCC[N+]2(C)CCCC2)CCCC1.[Br-].[Br-]
- ED50 (Mus musculus): 0.22 mg/kg
- IC50 (Plasmodium falciparum): 0.65 nM

SMILES: CCOCCc1sc[n+](CCCCCCCCCCCC[n+]2csc(CCOCC)c2C)c1C
- IC50 (Plasmodium falciparum): 1.6 nM

SMILES: Cc1c(CCCl)sc[n+]1CCCCCCCCCCCC[n+]1csc(CCCl)c1C
- IC50 (Plasmodium falciparum): 10 nM

SMILES: Cc1c(CCOCCCCCCOCCc2sc[n+](Cc3ccccc3)c2C)sc[n+]1Cc1ccccc1
- IC50 (Plasmodium falciparum): 36 nM

SMILES: c1ccc(-c2csc[n+]2CCCCCCCCCCCC[n+]2cscc2-c2ccccc2)cc1
- IC50 (Plasmodium falciparum): 1800 nM

SMILES: CCCCCCCCCCCC[n+]1csc(CCO)c1C
- IC50 (Plasmodium falciparum): 70 nM

SMILES: CCN(CC)CCCC(C)Nc1ccnc2cc(Cl)ccc12 (stereo not drawn) [CHLOROQUINE]
- ED50 (Mus musculus): 1.1 mg/kg
